From PubChem BioAssay
Records with an inconclusive call do not appear.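 The calls were made as follows, unless noted: active = viability increase at or above a cutoff of the median across tested compounds plus 3 SD (cut at about 8.5% in these data, passing the limit was not always enough); inconclusive = some gains above the cutoff, reason not given; inactive = the rest.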

Columns and labels:
[1] = S. cerevisiae growth inhibition in permissive medium (OD615), pilot counter-assay for S. cerevisiae lifespan shortening project, permissive growth control (AID 705;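 active = growth inhibition above 25% in both replicates, a cutoff set 3 SD above the mean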); details: OD615, 24 h, at 10 µM, hits give high values
Method in brief: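 System: S. cerevisiae with engineered DeaD lifespan system. Medium: SC raffinose/galactose permissive medium. Doses: single compound dose of 10 µM, 0.25% DMSO final. Schedule: 24 h exposure, 30 °C. Measured by: OD615 turbidity read. Read-out: growth inhibition.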

[2] = S. cerevisiae growth inhibition in restrictive medium, OD615, pilot screen, restrictive growth control, yeast lifespan reduction project (AID 706;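 active = growth inhibition above a set limit, 3 SD over mean compound inhibition, in both replicates, cut at about 43% in these data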;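 also: modified DeaD lifespan yeast strain shifted to restrictive glucose medium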); details: OD615, 48 h, at 10 µM, hits give high values
Method in brief: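 Assay system – genetically modified Saccharomyces cerevisiae, DeaD replicative lifespan assay strain · Medium – CSMM-D glucose medium · Doses – 10 µM compound, 0.25% DMSO · Times – 4 h pre-incubation, 48 h exposure at 30 °C · Signal – optical density at 615 nm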

[3] = doxorubicin toxicity protection in MRP-1 cells – H69AR cells, CellTiter-Glo, duplicate, MRP-1 activator project, pilot screen (AID 807); details: H69AR viability with doxorubicin, CellTiter-Glo luminescence; at 10 µM; hits give high values;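 also: compound pretreatment 18-22 h then 72 h combined with doxorubicin; 0% = doxorubicin alone and 100% = vehicle without doxorubicin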
[4] = viability of HCT116 without oncogenic beta-catenin – human colon tumor cells, pilot screen (AID 823;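 active = cell viability at or below a set limit in both duplicate runs, the limit being the all-compound median minus 4 SD, cut at about 23% in these data, passing the limit was not always enough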;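 also: 0% = wells killed by 20 µM Hyamine and 100% = untreated DMSO cell wells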); details: HCT116 beta-catenin knockout viability, CellTiter-Glo, 60 h; at 10 µM; hits give low values
[5] = viability of PTEN-null HCT116 cells – cell-based, HCT116 clonal line, CellTiter-Glo, pilot screen (AID 824;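 active = viability at or below 27.92% in each of two runs, the all-compound median minus 4 SD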;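 also: 0% = 20 µM Hyamine control and 100% = vehicle cell control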); details: HCT116 PTEN-deleted viability, 60 h, at 10 µM, hits give low values
[6] = RAM pathway blockade in budding yeast – dse1pr::URA3 reporter, 5-FOA selection, pilot screen (AID 869;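 active = inhibition over a set limit, the all-compound mean plus 3 SD, in both replicate runs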;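 also: 0% = DMSO wells with no growth and 100% = 10 µM 1-NA-PP1 with full growth; RAM network block rescues cells from 5-FOA so hits raise OD615 growth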); details: S. cerevisiae dse1pr::URA3 5-FOA growth, OD615, 2 d; at 10 µM; hits give high values; strain carries analog-sensitive mutant Cbk1 kinase
[7] = RAM signaling pathway blockade in yeast – S. cerevisiae, Pdr1DBD-CYC8 efflux-inhibited sensitized strain, primary screen (AID 1298;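 active = RAM network inhibition above 8.4% in each of two replicates, 3 SD over the compound average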;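 also: 0% = DMSO untreated cells without growth and 100% = 10 µM 1-NA-PP1 full growth; higher means more yeast growth rescued from 5-FOA killing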); details: S. cerevisiae cbk1-as DSE1-URA3 strain, 5-FOA growth OD615, 2 d; at 50 µM; hits give high values

CC(C)c1nnc(NC(=O)CN2C(=O)c3ccccc3C2=O)s1
inactive: growth inhibition [1] -5.71% | growth inhibition [2] -6.92% | viability increase [3] -1.95% | viability [4] 96.3% | viability [5] 89.1% | inhibition [6] 1.61% | RAM network inhibition [7] 3.84%

O=C(CSc1nnc(-c2ccccc2Cl)o1)N1CCCCC1
inactive: growth inhibition [1] -8.71% | growth inhibition [2] 7.85% | viability increase [3] 1.04% | viability [4] 95.1% | viability [5] 97.6% | inhibition [6] 0.32% | RAM network inhibition [7] 0.36%

O=C(O)CCc1ccc(-c2cccs2)n1NC(=O)c1ccc(Cl)cc1
inactive: growth inhibition [1] -6.03% | growth inhibition [2] -14.6% | viability increase [3] -3.75% | viability [4] 98% | viability [5] 93.9% | inhibition [6] 0.29% | RAM network inhibition [7] -0.58%

Clc1ccc(-c2nnc(N3CCCC3)nn2)cc1
inactive: growth inhibition [1] -7.18% | growth inhibition [2] 4.79% | viability increase [3] -2.71% | viability [4] 86.6% | viability [5] 92.2% | inhibition [6] 0.995% | RAM network inhibition [7] 0.52%

COc1ccc(CN=CC2=C(O)CNC2=O)cc1OC
inactive: growth inhibition [1] -12% | growth inhibition [2] -8.51% | viability increase [3] -0.57% | viability [4] 99.8% | viability [5] 103% | inhibition [6] 1.47% | RAM network inhibition [7] 5.81%

CCCc1cc(C(=O)Nc2cc(Br)ccc2O)no1
inactive: growth inhibition [1] -4.99% | growth inhibition [2] -3.92% | viability increase [3] -4.83% | viability [4] 89% | viability [5] 88.1% | inhibition [6] 2.76% | RAM network inhibition [7] 5.97%

CC(=O)Nc1ccc(NC(=O)CCC(=O)NCCO)cc1
inactive: growth inhibition [1] -10.7% | growth inhibition [2] -16.7% | viability increase [3] -0.28% | viability [4] 90.8% | viability [5] 92.8% | inhibition [6] 0.825% | RAM network inhibition [7] 5.19%

CCOC(=O)N1CCN(S(=O)(=O)c2cccc3nonc23)CC1
inactive: growth inhibition [1] -9.77% | growth inhibition [2] -27.6% | viability increase [3] -1.56% | viability [4] 90.5% | viability [5] 92.2% | inhibition [6] 1.68% | RAM network inhibition [7] 5.47%

CCCc1nnc(SCC(=O)O)n1/N=C/c1ccc2c(c1)OCO2
inactive: growth inhibition [1] 8.88% | growth inhibition [2] 34.1% | viability increase [3] -2.31% | viability [4] 102% | viability [5] 101% | inhibition [6] 0.54% | RAM network inhibition [7] 0.41%

Cc1c(C(=O)N2CCC(C(N)=O)CC2)sc(N)c1C#N
inactive: growth inhibition [1] -12.1% | growth inhibition [2] -8.07% | viability increase [3] -0.41% | viability [4] 94.7% | viability [5] 99.1% | inhibition [6] 2.91% | RAM network inhibition [7] 9.2%

CC(C)(C)NC(=O)C1CCCN(S(=O)(=O)c2cccc3cccnc23)C1 (configuration not stated)
inactive: growth inhibition [1] -5.03% | growth inhibition [2] 3.88% | viability increase [3] -2.62% | viability [4] 103% | viability [5] 96.1% | inhibition [6] 1.6% | RAM network inhibition [7] 0.52%

CCCCN(CC)CCNc1c(NC2CCN(C(=O)OCC)CC2)c(=O)c1=O
inactive: growth inhibition [1] 2.35% | growth inhibition [2] 5.98% | viability increase [3] -0.12% | viability [4] 100% | viability [5] 95% | inhibition [6] 0.09% | RAM network inhibition [7] 3.37%

COc1ccc(S(=O)(=O)N2CCC(C(=O)NCCC3=CCCCC3)CC2)cc1OC
inactive: growth inhibition [1] -5.45% | growth inhibition [2] -0.575% | viability increase [3] -0.8% | viability [4] 96.2% | viability [5] 96.9% | inhibition [6] 1.67% | RAM network inhibition [7] 4.24%

COc1ccc(N2C(=O)C3CCCN3C2c2ccc(Cl)cc2)cc1 (configuration not stated)
inactive: growth inhibition [1] -6.21% | growth inhibition [2] -6.83% | viability increase [3] -2.6% | viability [4] 101% | viability [5] 95.5% | inhibition [6] 1.7% | RAM network inhibition [7] 2.27%

COc1ccccc1NC(=O)CSc1nnc(C)o1
inactive: growth inhibition [1] -7.09% | growth inhibition [2] -9.04% | viability increase [3] -1.19% | viability [4] 101% | viability [5] 102% | inhibition [6] 2.02% | RAM network inhibition [7] 2.69%

Cc1ccc(-n2c(C)cc(C(=O)OCC(=O)N(C)C3CCS(=O)(=O)C3)c2C)cc1 (configuration not stated)
inactive: growth inhibition [1] -15.9% | growth inhibition [2] -17.3% | viability increase [3] -1.95% | viability [4] 91.7% | viability [5] 91.1% | inhibition [6] 0.955% | RAM network inhibition [7] 8.11%

O=C(Nc1cccc(C(F)(F)F)c1)c1cnc2n(c1=O)CCS2
inactive: growth inhibition [1] -9.46% | growth inhibition [2] 5.56% | viability increase [3] 0.63% | viability [4] 108% | viability [5] 95.2% | inhibition [6] 2.6% | RAM network inhibition [7] 5.71%

NC(=O)c1ccsc1NC(=O)C1CCCCC1
inactive: growth inhibition [1] -3.66% | growth inhibition [2] -5.7% | viability increase [3] -0.9% | viability [4] 102% | viability [5] 101% | inhibition [6] 0.965% | RAM network inhibition [7] 0.22%

CCOC(=O)C1CCN(C(c2cccs2)c2sc3nc(C)nn3c2O)CC1 (configuration not stated)
inactive: growth inhibition [1] -2.81% | growth inhibition [2] -7.96% | viability increase [3] -0.58% | viability [4] 105% | viability [5] 99.3% | inhibition [6] 0.905% | RAM network inhibition [7] 3.86%

O=C(NCc1ccccn1)C1CCN(S(=O)(=O)N2CCCC2)CC1
inactive: growth inhibition [1] -5.04% | growth inhibition [2] -10% | viability increase [3] -0.46% | viability [4] 109% | viability [5] 95.7% | inhibition [6] 0.3% | RAM network inhibition [7] 3.61%

O=c1[nH]c2ccccc2n1Cc1ccc(F)cc1
inactive: growth inhibition [1] -5.88% | growth inhibition [2] -4.46% | viability increase [3] 1.93% | viability [4] 96.6% | viability [5] 92.4% | inhibition [6] 1.71% | RAM network inhibition [7] -0.05%

COc1ccc(C(C#N)Nc2ccccc2OC)cc1 (configuration not stated)
inactive: growth inhibition [1] -7.99% | growth inhibition [2] -12.7% | viability increase [3] -2.75% | viability [4] 80.9% | viability [5] 96% | inhibition [6] 0.35% | RAM network inhibition [7] 2.51%

Cc1ccc(-c2nc(CS(=O)CC(=O)NCCN3CCOCC3)c(C)o2)cc1 (configuration not stated)
inactive: growth inhibition [1] -6.06% | growth inhibition [2] 2.29% | viability increase [3] -0.04% | viability [4] 92.9% | viability [5] 98% | inhibition [6] 1.84% | RAM network inhibition [7] 2.15%

CCCNC(=O)N1CCN(c2nc(C(C)C)c3c(c2C#N)CC(C)(C)OC3)CC1
inactive: growth inhibition [1] -12.9% | growth inhibition [2] -6.2% | viability increase [3] 2.34% | viability [4] 68.8% | viability [5] 61.5% | inhibition [6] 2.17% | RAM network inhibition [7] 8.42%

COc1ccc(O)c(-c2[nH]ncc2C(=O)c2ccccc2)c1
inactive: growth inhibition [1] -14.7% | growth inhibition [2] -2.28% | viability increase [3] -2.45% | viability [4] 101% | viability [5] 94.8% | inhibition [6] 1.27% | RAM network inhibition [7] 4.35%

Cc1nnc(SCC(=O)Nc2ccc3c(c2)COC3=O)n1-c1ccccc1
inactive: growth inhibition [1] -9.99% | growth inhibition [2] 0.555% | viability increase [3] -0.13% | viability [4] 98.8% | viability [5] 92.8% | inhibition [6] 3.27% | RAM network inhibition [7] 1.16%

COc1ccc(-c2nc(C#N)c(NCCN(C)C)o2)cc1
inactive: growth inhibition [1] -5.38% | growth inhibition [2] -5.11% | viability increase [3] -0.95% | viability [4] 101% | viability [5] 97.5% | inhibition [6] 0.355% | RAM network inhibition [7] 3.09%

O=C(CN(C1CCCCC1)S(=O)(=O)c1ccc(F)cc1)NCCCO
inactive: growth inhibition [1] -6.21% | growth inhibition [2] 2.23% | viability increase [3] -0.51% | viability [4] 103% | viability [5] 98.1% | inhibition [6] 1.75% | RAM network inhibition [7] 1.27%

O=C(c1ccco1)N1CCN=C1SCc1cccc(Cl)c1
inactive: growth inhibition [1] -1.8% | growth inhibition [2] 14% | viability increase [3] 1.56% | viability [4] 87.3% | viability [5] 91.9% | inhibition [6] 0.89% | RAM network inhibition [7] 0.26%

COc1ccc(CC2CCOC2=O)cc1 (configuration not stated)
inactive: growth inhibition [1] -10.7% | growth inhibition [2] -8.8% | viability increase [3] 0.08% | viability [4] 98% | viability [5] 93.9% | inhibition [6] 1.93% | RAM network inhibition [7] -0.09%

COc1ccc(CN2CCN(C(=O)c3ccco3)CC2)cc1OCc1ccccc1
inactive: growth inhibition [1] -9.2% | growth inhibition [2] -18.8% | viability increase [3] -2.34% | viability [4] 88% | viability [5] 83.3% | inhibition [6] 0.95% | RAM network inhibition [7] 2.98%

Cc1cc(N2CCOCC2)nc(NCc2ccccc2)n1
inactive: growth inhibition [1] 3.04% | growth inhibition [2] -5.48% | viability increase [3] -3.86% | viability [4] 72% | viability [5] 64.8% | inhibition [6] 1.17% | RAM network inhibition [7] 4.85%

O=C(c1ccc(N2CCCCS2(=O)=O)cc1)N1CCN(c2ccc(N3CCOCC3)nn2)CC1
inactive: growth inhibition [1] 3.18% | growth inhibition [2] 14.7% | viability increase [3] -0.03% | viability [4] 105% | viability [5] 106% | inhibition [6] 0.09% | RAM network inhibition [7] 1.25%

CCN1CCN(C(CNS(=O)(=O)c2ccc(OC)cc2)c2cccnc2)CC1 (configuration not stated)
inactive: growth inhibition [1] -0.57% | growth inhibition [2] 8.5% | viability increase [3] -1.16% | viability [4] 105% | viability [5] 98.2% | inhibition [6] 3.57% | RAM network inhibition [7] 3.38%

Cn1c(=O)oc2cc(S(=O)(=O)N3CCCC(C(=O)Nc4ccc5c(c4)OCCO5)C3)ccc21 (configuration not stated)
inactive: growth inhibition [1] -0.19% | growth inhibition [2] -4.89% | viability increase [3] -1.81% | viability [4] 89.5% | viability [5] 90% | inhibition [6] 1.42% | RAM network inhibition [7] 1.66%

CN(C)CCNC(=O)c1ccc(CS(=O)(=O)c2ccc(Br)cc2)o1
inactive: growth inhibition [1] 3.18% | growth inhibition [2] 4.8% | viability increase [3] -0.05% | viability [4] 103% | viability [5] 103% | inhibition [6] 0.565% | RAM network inhibition [7] 2.81%
